Usually IC50 stands for the concentration that gives 50% inhibition. A word on the MIC: it is the smallest concentration in the dilution series that meets the test's criterion for growth inhibition.

For one experiment, the system named is PBMC. Description: Cytotoxicity against human PBMC assessed as cell viability after 72 hrs by MTT assay. The experiment is classed as cell-based. A digest of the protocol:
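Normal proliferating human peripheral blood mononuclear cells exposed to compound for 72 h; viability read by MTT; result given as IC50.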
(In general: Tetrazolium dyes change colour on reduction, which living cells bring about.)

The next experiment relates to Candida parapsilosis. The experiment in a line: Antifungal activity against Candida parapsilosis ATCC 22019 assessed as growth inhibition by microdliution method. The experiment is classed as functional. The conditions noted are these: Lodderomyces parapsilosis.
A short description of experiment [1]: Selectivity index, ratio of IC50 for human PBMC to MIC for Candida parapsilosis ATCC 22019.
The next experiment deals with Plasmodium falciparum. Description: Antiplasmodial activity against Plasmodium falciparum assessed as growth inhibition. The experiment is classed as functional, organism-based.

Converted amounts (≈) assume the structure as drawn.

Turning to `CCCCCCCCCCCCCCCCO[C@@H]1O[C@H](CO)[C@@H](O)[C@H](O)[C@H]1O[C@@H]1O[C@@H](C)[C@H](OC(C)=O)[C@@H](O)[C@H]1OC(C)=O`, in the experiment on PBMC, the IC50 was above 39.4 µM. The MIC in the experiment with Candida parapsilosis was 6.31 µM.

Consider `CCCCCCCCCCCCCCCCO[C@@H]1O[C@H](CO)[C@@H](O)[C@H](O)[C@H]1O[C@@H]1O[C@@H](C)[C@H](OC(C)=O)[C@@H](OC(C)=O)[C@H]1O`, for which, in experiment [1], the “Selectivity Index” value turned out to be 12.5. Also, the IC50 with PBMC was above 39.4 µM. In the experiment on Candida parapsilosis, the MIC was 3.15 µM.

Turning to `CCCCCCCCCCCCCCCCO[C@@H]1O[C@H](CO)[C@@H](O)[C@H](O)[C@H]1O[C@@H]1O[C@@H](C)[C@H](OC(C)=O)[C@@H](OC(C)=O)[C@H]1OC(C)=O`, the IC50 with PBMC was 25.4 µM. The minimal inhibitory concentration (MIC) in the experiment on Candida parapsilosis came out at 189 µM.

Turning to `CCCCCCCCCCCCCCCCO[C@@H]1O[C@H](COC(=O)CCCCCCCCCCCCCCC)[C@@H](O)[C@H](O)[C@H]1O[C@@H]1O[C@@H](C)[C@H](OC(C)=O)[C@@H](OC(C)=O)[C@H]1OC(C)=O`, the IC50 in the experiment on Plasmodium falciparum stood at 4.7 µg/mL (≈ 5.14 µM).

With `CCCCCCCCCCCCCCCCO[C@@H]1O[C@H](COC(C)=O)[C@@H](OC(C)=O)[C@H](O)[C@H]1O[C@@H]1O[C@@H](C)[C@H](OC(C)=O)[C@@H](OC(C)=O)[C@H]1OC(C)=O`, the IC50 with Plasmodium falciparum was 7.1 µg/mL (≈ 9.33 µM).

With `CCCCCCCCCCCCCCCCO[C@@H]1O[C@H](COC(C)=O)[C@@H](O)[C@H](OC(C)=O)[C@H]1O[C@@H]1O[C@@H](C)[C@H](OC(C)=O)[C@@H](OC(C)=O)[C@H]1OC(C)=O`, the IC50 in the experiment with Plasmodium falciparum worked out at 13 µg/mL (≈ 17.1 µM).

With `CCCCCCCCCCCCCCCCO[C@@H]1O[C@H](COC(C)=O)[C@@H](O)[C@H](O)[C@H]1O[C@@H]1O[C@@H](C)[C@H](OC(C)=O)[C@@H](OC(C)=O)[C@H]1OC(C)=O`, the IC50 in the experiment on Plasmodium falciparum was 15.7 µg/mL (≈ 21.8 µM).

Consider `C[C@@H]1[C@H](O)[C@@H](C)/C=C/C=C/C=C/C=C/C=C/C=C/C=C/[C@H](O[C@@H]2O[C@H](C)[C@@H](O)[C@H](N)[C@@H]2O)C[C@@H]2O[C@](O)(C[C@@H](O)C[C@@H](O)[C@H](O)CC[C@@H](O)C[C@@H](O)CC(=O)O[C@H]1C)C[C@H](O)[C@H]2C(=O)O` [AMPHOTERICIN B], for which, in the experiment on PBMC, the IC50 was above 5.41 µM. The MIC in the experiment on Candida parapsilosis came to 4.33 µM.

`COc1cccc2c1C(=O)c1c(O)c3c(c(O)c1C2=O)C[C@@](O)(C(=O)CO)C[C@@H]3O[C@H]1C[C@H](N)[C@H](O)[C@H](C)O1` [DOXORUBICIN]: the IC50 in the experiment on PBMC stood at 1.7 µM.

In the case of `OC(Cn1cncn1)(Cn1cncn1)c1ccc(F)cc1F` [FLUCONAZOLE], in the experiment on PBMC, the concentration for half-maximal inhibition (IC50) was above 16.3 µM. In addition, in the experiment on Candida parapsilosis, the MIC is 0.2 µM.

Take `CCC(C)n1ncn(-c2ccc(N3CCN(c4ccc(OCC5COC(Cn6cncn6)(c6ccc(Cl)cc6Cl)O5)cc4)CC3)cc2)c1=O` (stereo not drawn) [ITRACONAZOLE]: the IC50 in the experiment on PBMC was found to be 1.53 µM. Moreover, in the experiment on Candida parapsilosis, the MIC came to 0.71 µM.

Values taken from ChEMBL document CHEMBL3120065, “Antifungal ether diglycosides from Matayba guianensis Aublet” (Bioorg Med Chem Lett, 2014).
